This passage reports MIC results from ChEMBL document CHEMBL1275458, “First molecular characterization of group B streptococci with reduced penicillin susceptibility” (2008).

Molecules are shown by their SMILES. ≈ marks a conversion by molar mass, not a printed value.

In assay [1] the test system is Streptococcus agalactiae. Kind of assay: Antimicrobial activity against penicillin-resistant Streptococcus agalactiae B514 by agar dilution method. Format: functional. The method in brief:
(§1)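 Agar dilution MICs run per the CLSI recommendation. S. pneumoniae ATCC 49619 was included as the quality control strain. β-lactams tested were penicillin G, penicillin V, ampicillin, oxacillin, cefazolin, cefepime, cefotaxime, ceftizoxime and meropenem. Test strains were S. agalactiae clinical sputum isolates and ATCC strains BAA-611 and 12403.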

Assay [2] has as its system Streptococcus agalactiae. Kind of assay: Antimicrobial activity against penicillin-resistant Streptococcus agalactiae B40 by agar dilution method. The assay is classed as functional. The procedure, abridged: as §1
Background: In agar dilution the substance is mixed into plates at graded concentrations.

Assay [3] deals with Streptococcus agalactiae. Kind of assay: Antimicrobial activity against penicillin-resistant Streptococcus agalactiae B6 by agar dilution method. The assay is classed as functional. The method in brief: as §1
The test system of assay [4] is Streptococcus agalactiae. Nature of the assay: Antimicrobial activity against penicillin-resistant Streptococcus agalactiae B502 by agar dilution method. The assay is classed as functional. The procedure, abridged:
as §1

Assay [5] relates to Streptococcus agalactiae. Kind of assay: Antimicrobial activity against penicillin-resistant Streptococcus agalactiae B8 by agar dilution method. The assay is classed as functional. The procedure, abridged: as §1
Assay [6] relates to Streptococcus agalactiae. Kind of assay: Antimicrobial activity against penicillin-resistant Streptococcus agalactiae B503 by agar dilution method. Format: functional. The method in brief: as §1
The test system of assay [7] is Streptococcus agalactiae. Nature of the assay: Antimicrobial activity against penicillin-resistant Streptococcus agalactiae B60 by agar dilution method. The assay is classed as functional. The method in brief: as §1
Assay [8] concerns Streptococcus agalactiae. Kind of assay: Antimicrobial activity against penicillin-susceptible Streptococcus agalactiae ATCC 12403 by agar dilution method.
Assay [9] has as its system Streptococcus agalactiae. Nature of the assay: Antimicrobial activity against penicillin-resistant Streptococcus agalactiae B12 by agar dilution method. Format: functional. The procedure, abridged:
as §1

For assay [10], the system named is Streptococcus agalactiae. Nature of the assay: Antimicrobial activity against penicillin-susceptible Streptococcus agalactiae ATCC BAA-611 by agar dilution method.
The test system of assay [11] is Streptococcus agalactiae. Kind of assay: Antimicrobial activity against penicillin-resistant Streptococcus agalactiae B513 by agar dilution method. The assay is classed as functional. The procedure, abridged:
as §1

For a further assay, the system named is Streptococcus pneumoniae. Nature of the assay: Antimicrobial activity against Streptococcus pneumoniae ATCC 49619 by agar dilution method. Format: functional. The method in brief:
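MIC by agar dilution per CLSI recommendations. The strain is a penicillin-susceptible S. pneumoniae quality-control strain, run alongside the clinical GBS isolates. β-lactams tested were penicillin G, penicillin V, ampicillin, oxacillin, cefazolin, cefepime, cefotaxime, ceftizoxime and meropenem.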

Assay [12] has as its system Streptococcus agalactiae. Kind of assay: Antimicrobial activity against penicillin-resistant Streptococcus agalactiae B516 by agar dilution method. The assay is classed as functional. The procedure, abridged:
as §1

The subject of assay [13] is Streptococcus agalactiae. Nature of the assay: Antimicrobial activity against penicillin-resistant Streptococcus agalactiae ATCC BAA-611 harboring PBP-2X V405A mutant gene by agar dilution method. The assay is classed as functional. The method in brief:
as §1

Assay [14] deals with Streptococcus agalactiae. Nature of the assay: Antimicrobial activity against penicillin-resistant Streptococcus agalactiae B10 by agar dilution method. The assay is classed as functional. The procedure, abridged: as §1
For assay [15], the system named is Streptococcus agalactiae. Kind of assay: Antimicrobial activity against penicillin-resistant Streptococcus agalactiae B7 by agar dilution method. The assay is classed as functional. The method in brief: as §1
Assay [16] has as its system Streptococcus agalactiae. Kind of assay: Antimicrobial activity against penicillin-resistant Streptococcus agalactiae B68 by agar dilution method. Format: functional. The method in brief: as §1
The subject of assay [17] is Streptococcus agalactiae. Kind of assay: Antimicrobial activity against penicillin-resistant Streptococcus agalactiae B1 by agar dilution method. The assay is classed as functional. The method in brief: as §1
Assay [18] concerns Streptococcus agalactiae. Kind of assay: Antimicrobial activity against penicillin-resistant Streptococcus agalactiae ATCC BAA-611 harboring PBP-2X Q557E mutant gene by agar dilution method. The assay is classed as functional. The procedure, abridged:
as §1

A word on the MIC: it is the least concentration at which growth counts as inhibited. Low values mean a more susceptible organism, high ones a less susceptible organism.

As for `CO/N=C(\C(=O)N[C@@H]1C(=O)N2C(C(=O)O)=CCS[C@H]12)c1csc(N)n1` [CEFTIZOXIME], the minimum inhibitory concentration (MIC) against Streptococcus agalactiae [1] was found to be 32 µg/mL (≈ 83.5 µM); against Streptococcus agalactiae [2] it was 32 µg/mL (≈ 83.5 µM); against Streptococcus agalactiae [3], 32 µg/mL (≈ 83.5 µM); in the assay on Streptococcus agalactiae [4], 16 µg/mL (≈ 41.7 µM); against Streptococcus agalactiae [5] it was 64 µg/mL (≈ 167 µM); with Streptococcus agalactiae [6] it was 16 µg/mL (≈ 41.7 µM). In addition, the MIC in the assay with Streptococcus agalactiae [7] was found to be 32 µg/mL (≈ 83.5 µM); against Streptococcus agalactiae [8], 0.12 µg/mL (≈ 0.313 µM); with Streptococcus agalactiae [9], 32 µg/mL (≈ 83.5 µM); in the assay on Streptococcus agalactiae [10], 0.12 µg/mL (≈ 0.313 µM); against Streptococcus agalactiae [11] it was 64 µg/mL (≈ 167 µM); in the assay on Streptococcus pneumoniae, 0.12 µg/mL (≈ 0.313 µM). Moreover, the minimum inhibitory concentration (MIC) against Streptococcus agalactiae [12] came to 16 µg/mL (≈ 41.7 µM); with Streptococcus agalactiae [13], 16 µg/mL (≈ 41.7 µM); against Streptococcus agalactiae [14], 16 µg/mL (≈ 41.7 µM); against Streptococcus agalactiae [15], 4 µg/mL (≈ 10.4 µM); with Streptococcus agalactiae [16] it was 4 µg/mL (≈ 10.4 µM); against Streptococcus agalactiae [17], 128 µg/mL (≈ 334 µM). The compound further returned a minimal inhibitory concentration (MIC) with Streptococcus agalactiae [18] of 32 µg/mL (≈ 83.5 µM).
As for `Cc1nnc(SCC2=C(C(=O)O)N3C(=O)[C@@H](NC(=O)Cn4cnnn4)[C@H]3SC2)s1` [CEFAZOLIN], the minimal inhibitory concentration (MIC) against Streptococcus agalactiae [1] was found to be 1 µg/mL (≈ 2.2 µM); against Streptococcus agalactiae [2], 1 µg/mL (≈ 2.2 µM); against Streptococcus agalactiae [3], 1 µg/mL (≈ 2.2 µM); in the assay with Streptococcus agalactiae [4] it was 0.5 µg/mL (≈ 1.1 µM); against Streptococcus agalactiae [5], 1 µg/mL (≈ 2.2 µM); against Streptococcus agalactiae [6] it was 0.5 µg/mL (≈ 1.1 µM). Besides, the minimum inhibitory concentration (MIC) turned out to be 1 µg/mL (≈ 2.2 µM) in the assay with Streptococcus agalactiae [7]; 0.12 µg/mL (≈ 0.264 µM) against Streptococcus agalactiae [8]; 1 µg/mL (≈ 2.2 µM) against Streptococcus agalactiae [9]; 0.12 µg/mL (≈ 0.264 µM) against Streptococcus agalactiae [10]; 1 µg/mL (≈ 2.2 µM) with Streptococcus agalactiae [11]; 1 µg/mL (≈ 2.2 µM) with Streptococcus pneumoniae. Besides, the minimum inhibitory concentration (MIC) was found to be 0.5 µg/mL (≈ 1.1 µM) in the assay on Streptococcus agalactiae [12]; 0.5 µg/mL (≈ 1.1 µM) against Streptococcus agalactiae [13]; 1 µg/mL (≈ 2.2 µM) against Streptococcus agalactiae [14]; 0.5 µg/mL (≈ 1.1 µM) in the assay on Streptococcus agalactiae [15]; 0.5 µg/mL (≈ 1.1 µM) in the assay on Streptococcus agalactiae [16]; 2 µg/mL (≈ 4.4 µM) in the assay with Streptococcus agalactiae [17]. This compound had an MIC against Streptococcus agalactiae [18] of 2 µg/mL (≈ 4.4 µM).
Regarding `Cc1onc(-c2ccccc2)c1C(=O)N[C@@H]1C(=O)N2[C@@H]1SC(C)(C)[C@@H]2C(=O)O` [OXACILLIN], the MIC was 4 µg/mL (≈ 9.96 µM) with Streptococcus agalactiae [1]; 8 µg/mL (≈ 19.9 µM) in the assay with Streptococcus agalactiae [2]; 4 µg/mL (≈ 9.96 µM) against Streptococcus agalactiae [3]; 4 µg/mL (≈ 9.96 µM) against Streptococcus agalactiae [4]; 4 µg/mL (≈ 9.96 µM) against Streptococcus agalactiae [5]; 2 µg/mL (≈ 4.98 µM) with Streptococcus agalactiae [6]. The MIC in the assay on Streptococcus agalactiae [7] amounted to 4 µg/mL (≈ 9.96 µM); in the assay on Streptococcus agalactiae [8] it was 0.25 µg/mL (≈ 0.623 µM); against Streptococcus agalactiae [9] it was 4 µg/mL (≈ 9.96 µM); against Streptococcus agalactiae [10], 0.25 µg/mL (≈ 0.623 µM); in the assay with Streptococcus agalactiae [11], 8 µg/mL (≈ 19.9 µM); in the assay with Streptococcus pneumoniae, 1 µg/mL (≈ 2.49 µM). Also, the minimal inhibitory concentration (MIC) was found to be 4 µg/mL (≈ 9.96 µM) against Streptococcus agalactiae [12]; 2 µg/mL (≈ 4.98 µM) in the assay with Streptococcus agalactiae [13]; 4 µg/mL (≈ 9.96 µM) against Streptococcus agalactiae [14]; 2 µg/mL (≈ 4.98 µM) against Streptococcus agalactiae [15]; 4 µg/mL (≈ 9.96 µM) in the assay on Streptococcus agalactiae [16]; 4 µg/mL (≈ 9.96 µM) in the assay with Streptococcus agalactiae [17]. Further, the minimal inhibitory concentration (MIC) against Streptococcus agalactiae [18] amounted to 4 µg/mL (≈ 9.96 µM).
Take `CO/N=C(\C(=O)N[C@@H]1C(=O)N2C(C(=O)O)=C(COC(C)=O)CS[C@H]12)c1csc(N)n1` [CEFOTAXIME]: the minimum inhibitory concentration (MIC) against Streptococcus agalactiae [1] is 0.25 µg/mL (≈ 0.549 µM); in the assay on Streptococcus agalactiae [2], 0.5 µg/mL (≈ 1.1 µM); with Streptococcus agalactiae [3] it was 1 µg/mL (≈ 2.2 µM); against Streptococcus agalactiae [4], 0.25 µg/mL (≈ 0.549 µM); in the assay with Streptococcus agalactiae [5], 0.25 µg/mL (≈ 0.549 µM); in the assay with Streptococcus agalactiae [6] it was 0.25 µg/mL (≈ 0.549 µM). Further, the MIC came out at 0.25 µg/mL (≈ 0.549 µM) with Streptococcus agalactiae [7]; 0.06 µg/mL (≈ 0.132 µM) against Streptococcus agalactiae [8]; 0.5 µg/mL (≈ 1.1 µM) in the assay on Streptococcus agalactiae [9]; 0.06 µg/mL (≈ 0.132 µM) in the assay with Streptococcus agalactiae [10]; 1 µg/mL (≈ 2.2 µM) in the assay on Streptococcus agalactiae [11]; 0.03 µg/mL (≈ 0.0659 µM) against Streptococcus pneumoniae. Besides, the MIC was found to be 0.25 µg/mL (≈ 0.549 µM) with Streptococcus agalactiae [12]; 0.12 µg/mL (≈ 0.263 µM) against Streptococcus agalactiae [13]; 0.5 µg/mL (≈ 1.1 µM) with Streptococcus agalactiae [14]; 0.12 µg/mL (≈ 0.263 µM) against Streptococcus agalactiae [15]; 0.25 µg/mL (≈ 0.549 µM) in the assay with Streptococcus agalactiae [16]; 2 µg/mL (≈ 4.39 µM) in the assay with Streptococcus agalactiae [17]. The same compound yielded an MIC against Streptococcus agalactiae [18] of 0.5 µg/mL (≈ 1.1 µM).
For `CC1(C)S[C@@H]2[C@H](NC(=O)[C@H](N)c3ccccc3)C(=O)N2[C@H]1C(=O)O` [AMPICILLIN], the minimal inhibitory concentration (MIC) worked out at 0.5 µg/mL (≈ 1.43 µM) against Streptococcus agalactiae [1]; 0.12 µg/mL (≈ 0.343 µM) in the assay on Streptococcus agalactiae [2]; 0.12 µg/mL (≈ 0.343 µM) against Streptococcus agalactiae [3]; 0.5 µg/mL (≈ 1.43 µM) in the assay with Streptococcus agalactiae [4]; 0.5 µg/mL (≈ 1.43 µM) in the assay with Streptococcus agalactiae [5]; 0.5 µg/mL (≈ 1.43 µM) against Streptococcus agalactiae [6]. For the same compound, the minimal inhibitory concentration (MIC) with Streptococcus agalactiae [7] was 0.25 µg/mL (≈ 0.715 µM); against Streptococcus agalactiae [8] it was 0.12 µg/mL (≈ 0.343 µM); in the assay with Streptococcus agalactiae [9], 0.25 µg/mL (≈ 0.715 µM); against Streptococcus agalactiae [10], 0.12 µg/mL (≈ 0.343 µM); against Streptococcus agalactiae [11], 0.5 µg/mL (≈ 1.43 µM); with Streptococcus pneumoniae, 0.12 µg/mL (≈ 0.343 µM). Moreover, the MIC with Streptococcus agalactiae [12] worked out at 0.25 µg/mL (≈ 0.715 µM); against Streptococcus agalactiae [13], 0.25 µg/mL (≈ 0.715 µM); in the assay with Streptococcus agalactiae [14], 0.12 µg/mL (≈ 0.343 µM); against Streptococcus agalactiae [15], 0.12 µg/mL (≈ 0.343 µM); with Streptococcus agalactiae [16], 0.5 µg/mL (≈ 1.43 µM); in the assay with Streptococcus agalactiae [17] it was 0.12 µg/mL (≈ 0.343 µM). The minimal inhibitory concentration (MIC) in the assay on Streptococcus agalactiae [18] turned out to be 0.12 µg/mL (≈ 0.343 µM).
